Assay results: ChEMBL document CHEMBL1148192, “Nagelamides A-H, new dimeric bromopyrrole alkaloids from marine sponge Agelas species” (J Nat Prod, 2004)
≈ marks a conversion by molar mass, not a printed value.

Experiments:
[1] = Inhibition of protein phosphatase 2A in african green monkey COS7 cells; type: cell-based, Chlorocebus aethiops; settings: cos-7
Procedure, shortened: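 PP2A activity was measured in COS-7 cell extract. Cells were lysed at 4 °C in hypotonic Tris-HCl pH 7.5 buffer with DTT, EGTA and protease inhibitors, then centrifuged at 20000g. Extract at 5 μg/mL protein was preincubated with compound for 10 min at 30 °C. Activity was taken as the okadaic acid (1 nM)-sensitive portion, run in triplicate and reported as the mean.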

Bacillus subtilis = assay: Antimicrobial activity against Bacillus subtilis; type: functional
Procedure, shortened: (§1)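 Microbroth dilution method in BHI medium.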

Escherichia coli = assay: Antimicrobial activity against Escherichia coli; type: functional; procedure, shortened: as §1
Micrococcus luteus = assay: Antimicrobial activity against Micrococcus luteus; type: functional; procedure, shortened: as §1

IC50 [1] | MIC (Bacillus subtilis) | MIC (Escherichia coli) | MIC (Micrococcus luteus) | SMILES
 | 16.7 µg/mL (≈ 23.9 µM) | 33.3 µg/mL (≈ 47.6 µM) | 4.17 µg/mL (≈ 5.96 µM) | Nc1nc([C@H]2c3[nH]c(N)nc3C[C@H](CNC(=O)c3cc(Br)c[nH]3)[C@H]2CNC(=O)c2cc(Br)c(Br)[nH]2)c[nH]1 [NAGELAMIDE F]
13 µM | 16.7 µg/mL (≈ 21.5 µM) | 33.3 µg/mL (≈ 42.8 µM) | 2.08 µg/mL (≈ 2.67 µM) | Nc1nc([C@H]2c3[nH]c(N)nc3C[C@H](CNC(=O)c3cc(Br)c(Br)[nH]3)[C@H]2CNC(=O)c2cc(Br)c(Br)[nH]2)c[nH]1 [NAGELAMIDE G]
46 µM | 33.3 µg/mL (≈ 37 µM) | > 33.3 µg/mL | 16.7 µg/mL (≈ 18.6 µM) | NC1=N/C(=N\CCS(=O)(=O)O)C(/C=C/CNC(=O)c2cc(Br)c(Br)[nH]2)(c2[nH]c(N)nc2/C=C/CNC(=O)c2cc(Br)c(Br)[nH]2)N1 (stereo unspecified) [NAGELAMIDE H]
50 µM | 8.33 µg/mL | 33.3 µg/mL | 4.07 µg/mL | Cl.Cl.Nc1ncc([C@H]2[C@H](CNC(=O)c3cc(Br)c[nH]3)[C@@H](CNC(=O)c3cc(Br)c[nH]3)[C@@H]2c2cnc(N)[nH]2)[nH]1 [SCEPTRIN HYDROCHLORIDE]

The next lines start with the molecule.

SMILES | IC50 [1] | MIC (Bacillus subtilis) | MIC (Escherichia coli) | MIC (Micrococcus luteus)
Nc1nc([C@@H]2c3[nH]c(N)nc3C[C@H](CNC(=O)c3cc(Br)c[nH]3)[C@H]2CNC(=O)c2cc(Br)c[nH]2)c[nH]1.O=C(O)C(F)(F)F.O=C(O)C(F)(F)F [AGELIFERIN] | > 50 µM | 8.33 µg/mL | 33.3 µg/mL | 4.17 µg/mL
Nc1nc([C@@H]2c3[nH]c(N)nc3C[C@H](CNC(=O)c3cc(Br)c[nH]3)[C@H]2CNC(=O)c2cc(Br)c(Br)[nH]2)c[nH]1 [BROMOAGELIFERIN] | > 50 µM | 2.08 µg/mL (≈ 2.97 µM) | 16.7 µg/mL (≈ 23.9 µM) | 2.08 µg/mL (≈ 2.97 µM)
Nc1nc([C@H](CCNC(=O)c2cc(Br)c(Br)[nH]2)c2[nH]c(N)nc2/C=C/CNC(=O)c2cc(Br)c(Br)[nH]2)c[nH]1 [NAGELAMIDE A] | 48 µM | 16.7 µg/mL (≈ 21.5 µM) | 33.3 µg/mL (≈ 42.8 µM) | 2.08 µg/mL (≈ 2.67 µM)
Nc1nc([C@@H](c2[nH]c(N)nc2/C=C/CNC(=O)c2cc(Br)c(Br)[nH]2)[C@H](O)CNC(=O)c2cc(Br)c(Br)[nH]2)c[nH]1 [NAGELAMIDE B] | > 50 µM | 33.3 µg/mL (≈ 41.9 µM) | 33.3 µg/mL (≈ 41.9 µM) | 4.17 µg/mL (≈ 5.25 µM)
Nc1nc(/C(=C/CNC(=O)c2cc(Br)c(Br)[nH]2)c2[nH]c(N)nc2/C=C/CNC(=O)c2cc(Br)c(Br)[nH]2)c[nH]1 [NAGELAMIDE C] | > 50 µM | 33.3 µg/mL (≈ 42.9 µM) | 33.3 µg/mL (≈ 42.9 µM) | 4.17 µg/mL (≈ 5.37 µM)
Nc1nc([C@H](CCNC(=O)c2cc(Br)c(Br)[nH]2)c2[nH]c(N)nc2CCCNC(=O)c2cc(Br)c(Br)[nH]2)c[nH]1 [NAGELAMIDE D] |  | 33.3 µg/mL (≈ 42.7 µM) | 33.3 µg/mL (≈ 42.7 µM) | 4.17 µg/mL (≈ 5.35 µM)
Nc1nc([C@H]2c3[nH]c(N)nc3C[C@H](CNC(=O)c3cc(Br)c[nH]3)[C@H]2CNC(=O)c2cc(Br)c[nH]2)c[nH]1 [NAGELAMIDE E] |  | 16.7 µg/mL (≈ 26.9 µM) | 33.3 µg/mL (≈ 53.7 µM) | 4.17 µg/mL (≈ 6.72 µM)
